FLuc stim CS – affects firefly luciferase, flagging false hits in luciferase stimulation screens. activation factor at 10 µM. ATPlite luciferase biochemical, luminescence, 10 min; 0 = ATP-free wells, 1 = DMSO control. 200,000 tested, under 10 active;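 active = luciferase activation factor, scaled between plate controls, of at least 2 with compound at 10 µM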
Target sequence (P08659 whole entry, looked up): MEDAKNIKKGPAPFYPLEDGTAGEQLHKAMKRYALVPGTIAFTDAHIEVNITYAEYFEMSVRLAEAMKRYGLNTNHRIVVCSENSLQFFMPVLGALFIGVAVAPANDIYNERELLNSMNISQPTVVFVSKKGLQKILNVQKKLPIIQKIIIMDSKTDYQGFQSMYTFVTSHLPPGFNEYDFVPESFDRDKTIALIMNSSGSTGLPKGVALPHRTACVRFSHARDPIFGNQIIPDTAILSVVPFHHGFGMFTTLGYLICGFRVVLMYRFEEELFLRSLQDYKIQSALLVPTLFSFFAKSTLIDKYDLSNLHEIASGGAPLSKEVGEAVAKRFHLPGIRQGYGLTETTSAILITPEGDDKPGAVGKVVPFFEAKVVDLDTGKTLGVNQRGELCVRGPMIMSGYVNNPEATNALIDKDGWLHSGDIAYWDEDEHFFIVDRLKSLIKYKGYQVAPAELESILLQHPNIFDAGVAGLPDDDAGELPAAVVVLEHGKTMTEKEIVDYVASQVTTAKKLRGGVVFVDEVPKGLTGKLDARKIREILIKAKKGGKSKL
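System: cell-free luciferase reagent; medium: PBS as buffer for the ATP substrate; doses: test compounds dosed from 2 mM stocks in 100% DMSO; incubation: 10 min, room temperature; measured by: luminescence from luciferase reaction; read-out: luciferase activation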
FLuc inhib CS – Photinus pyralis luciferase inhibition counter-screen | ATPLite firefly luciferase biochemical luminescence, 10 min | inhibition, % at 10 µM | 1.5% of 200,000 active | AID 1006;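 active = inhibition above about 50% when tested at 10 µM, limit read from the data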
PPC-1+TRAIL kill – kills PPC-1 cancer cells in the presence of TRAIL; PPC-1 cells + TRAIL, ATPLite viability luminescence; cell killing (% activity), % at 4 µM or 5 µM; 0.41% of 220,000 active; AID 1443;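 active = cell killing above 50% in the first pass at 4 µM, then a duplicate retest at 5 µM averaging 50% or more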;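 note: plate controls were cells with TRAIL plus DMSO for no effect and medium-only wells lacking cells for full effect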
beta cell repl – induces beta-cell replication in MIN6 cells | AID 2380 | MIN6 cells proliferation, ATPlite luminescence, 48 h; cells starved in 0.2% serum; 100% = growth in 10% serum | 0.29% of 330,000 active | proliferation, % at 10 µM;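 active = compounds whose signal lies at least 3.5 SD above the mean of all wells on their plate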;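 note: 0% = DMSO-treated cells in low-serum medium and 100% = 10% serum control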
TRAIL sens C8 – caspase-8 TRAIL sensitization; NB7+C8 cells + TRAIL, ATPlite viability luminescence; inhibition (viability loss, TRAIL sensitization), % at 10 µM; 1% of 360,000 active; AID 624354;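 active = compounds causing at least 50% loss of cell viability in the single-dose screen, relative to plate controls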
hiPSC survival – enhancers of human iPSC single-cell survival. AID 602274. hiPSC single-cell survival, ATPlite luminescence; 100% = ROCK inhibitor wells, 0% = DMSO. survival enhancement, % at 20 µM. 0.044% of 360,000 active; in the data active = survival enhancement above about 18%;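 note: cells exposed to compounds for 16 hours before the ATP read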
* hit, by the source's call; · = no result given. Only some compounds are listed: those with a hit (about 1.8% of all), similar ones and a draw of the others.

SMILES	FLuc stim CS	FLuc inhib CS	PPC-1+TRAIL kill	beta cell repl	TRAIL sens C8	hiPSC survival
CCn1c(C(=O)O)c(CC(=O)Nc2cccc(C(F)(F)F)c2)c2ccccc21	·	·	·	-4	-1	1
OC(c1ccc(Cl)cc1)c1ncc(-c2cccc(C(F)(F)F)c2)[nH]1 (centres undefined)	·	·	·	·	-11	25*
Cc1cccc(NC(=O)CCc2ccc(N3C(N)=NC(N)=NC3(C)C)cc2)c1	·	·	·	·	80*	-1
S=c1nc(NCc2ccc3c(c2)OCO3)c2ccccc2[nH]1	·	·	·	0	-7	2
O=C(NCCN1C(=O)S/C(=C\c2ccc(Cl)c([N+](=O)[O-])c2)C1=O)C1=COCCO1	·	·	·	-7	55*	10
COc1ccc(-n2c(C)cc(C(=O)Cn3nnc4ccccc4c3=O)c2C)cc1	1	0	-5	-3	37	2
C(=N\NC1=Nc2cccc3cccc1c23)/c1ccccc1	0.3	67*	32	0	50*	-2
O=C(NCCN1CCOCC1)c1cc(Cl)ccc1Cl	·	·	·	1	5	0
O=C(Nc1ccccc1)c1ccn[nH]1	0.9	14	43	3	-13	8
Cc1cc2c(ncn2C)c(NS(=O)(=O)c2ccc(F)cc2)c1C	1	-5	2	1	1	0
CNC(=S)N/N=C/C1=CCC2CC1C2(C)C (centres undefined)	0.4	62*	25	1	6	-1
Cc1ccc(-c2cnn(-c3ccccc3)c2N)cc1	·	·	·	-5	79*	-1
Cc1cc(C)cc(N(CC(=O)NC2CCC(C)CC2)S(=O)(=O)c2c(C)[nH]c(=O)[nH]c2=O)c1 (centres undefined)	·	·	10	-2	4	0
CC(C)(C)c1ccc2c(c1)C(=O)c1ccccc1C2=O	0.3	72*	24	-5	56*	-1
C/C(=C\C(=O)c1ccccc1)Nc1ccc(O)cc1	0.7	27	2	-4	0	0
COC(=O)c1ccccc1NC(=O)c1nc(S(=O)(=O)Cc2ccccc2)ncc1Cl	·	·	·	-8	95*	11
O=C(COC(=O)c1ccc(Cl)c(S(=O)(=O)N2CCCCC2)c1)NC1CCCCC1	·	·	·	·	-5	-2
CCOC(=O)c1cc(-c2cccc([N+](=O)[O-])c2)on1	1	-4	13	-2	1	-1
CN1CCc2c(sc(N)c2C(=O)O)C1	1	2	-10	-3	8	-1
CCN(CC)c1ccc2c(C)c(Cl)c(=O)oc2c1	1	-5	18	2	-4	0
Cc1sc(NC(=O)c2cccs2)nc1-c1ccccc1	0.9	5	-1	-5	9	1
COc1ccc(NC(=O)CCl)cn1	·	·	14	-3	·	·
N#Cc1ccccc1N/C=C/C(=O)c1ccc(Cl)cc1	·	·	·	-2	51*	-1
Cc1ccc(NC(=O)c2cc(C)n(-c3ccccc3)c2C)cc1	0	95*	77*	0	93*	-3
CCc1nc2c(OCc3ccc(Cl)cc3Cl)cccn2c1N(C)C(C)=O	·	·	·	·	-6	8
SMILES	FLuc stim CS	FLuc inhib CS	PPC-1+TRAIL kill	beta cell repl	TRAIL sens C8	hiPSC survival
O=C(Nc1ccccc1Cl)C(=O)c1cn(CC(=O)N2CCOCC2)c2ccccc12	·	·	·	-5	54*	-1
COc1ccc(C(C(=O)NC2CCCCC2)N(C(=O)CCl)c2ccc(Cl)cc2)cc1 (centres undefined)	1.1	-11	62*	-6	96*	-2
Cc1cc(O)ccc1Nc1nc(-c2cccnc2)cs1	·	·	·	-5	4	0
CC(NC(=O)COC(=O)CN1C(=O)NC2(CCCC2)C1=O)c1ccc(F)cc1 (centres undefined)	·	·	·	·	2	0
Cc1ccc([N+](=O)[O-])cc1NC(=O)CSc1nnc(C)n1CC1CCCO1 (centres undefined)	·	·	·	0	1	0
Cc1cccc(Nc2nnc(SCC(=O)Nc3ccccc3[N+](=O)[O-])s2)c1	0.8	20	31	0	8	-2
C=CC(=O)N1C/C(=C/c2ccc(Cl)cc2)C(=O)/C(=C\c2ccc(Cl)cc2)C1	·	·	·	·	93*	4
O=C(NCCN1CCOCC1)NC1(C(F)(F)F)Oc2ccc(Cl)cc2O1 (centres undefined)	1	-2	15	·	52*	-2
Cc1ccc(CNC(=O)COC(=O)c2ccc(S(=O)(=O)N3CCCCCC3)cc2)cc1	·	·	·	-1	5	1
Nc1ccc(C(=O)NN2C(=O)[C@H](Cl)C2c2ccc(Cl)cc2)cc1 (some centres undefined)	·	·	·	·	95*	-4
CN(C)c1ccc(/C=N/Nc2nncc3ccccc23)cc1	·	·	·	·	66*	-1
CC1(C(=O)NS(=O)(=O)c2cccs2)CCN1C(=O)C1(c2ccccc2)CCCC1 (centres undefined)	·	·	·	·	-6	3
CN(C)C(=O)C(NC(=O)c1ccccc1)=C(Cl)Cl	1.1	-6	30	1	-8	0
Cc1ccc2nc(NC(=O)c3cccc(-c4cc5ccccc5oc4=O)c3)sc2c1	1	-5	-2	-5	·	·
Cc1ccccc1OCC(O)CNC1CCC(NCC(O)COc2ccccc2C)CC1 (centres undefined)	·	·	·	-5	93*	-1
Cn1nc(C2CC2)cc1NC(=O)C1(C)CCN1C(=O)CC(c1ccccc1)c1ccccc1 (centres undefined)	·	·	·	·	0	1
COc1cc(/C=N/Nc2nncc3ccccc23)cc(OC)c1OC	·	·	·	-3	31	0
Cc1nn(-c2ccc(F)cc2)c(Cl)c1/C=C/C(=O)N1CCNC(=O)C1	1	-4	6	-4	-8	-1
CCC(=O)Nc1ccc(NC(=O)c2ccccc2)nc1	0.4	62*	30	-4	34	-4
CCc1nc2ccc(C(=O)NCCCN3CCCC3=O)cn2c1N(C)C(=O)C1CCCCC1	·	·	·	·	9	1
O=C(/C=C/c1ccccc1)c1ccccn1	0.3	71*	3	-5	-5	-1
CCc1ccc(OC(=O)c2ccn(CC)n2)cc1	0.2	75*	-27	-4	28	3
CCOC(=O)/C(C#N)=C/c1cn(CCOc2ccc(OC)cc2)c2ccccc12	1	0	4	-1	-4	3
Clc1ccc(-c2cn3nc4c(nc3n2)CCCC4)cc1	0.4	59*	4	0	29	-2
O=C(N/N=C/c1ccccc1Cl)c1ccc(F)cc1	0.2	78*	29	-2	45	0
CSc1cc(-c2ccc(Cl)cc2)n(Cc2ccccc2)c(=O)c1C#N	1.1	-9	15	-4	75*	-1
CC(C)CC(NC(=O)OCc1ccccc1)C(=O)NC(Cc1ccccc1)C(=O)CCl (centres undefined)	·	·	·	·	90*	-3
Cc1ccc(S(=O)(=O)n2c(N)nc3ccccc32)cc1	·	·	·	0	1	1
